Source: PubChem BioAssay
EBV gp42 inh = EBV gp42 inhibition | Fluorescence polarization binding assay, mP read-out | inhibition, % (tested at 21.74 µM) | 220,000 tested, 0.42% active; in the data active = inhibition above about 50%
Target sequence (Q1HVG2 whole entry, looked up): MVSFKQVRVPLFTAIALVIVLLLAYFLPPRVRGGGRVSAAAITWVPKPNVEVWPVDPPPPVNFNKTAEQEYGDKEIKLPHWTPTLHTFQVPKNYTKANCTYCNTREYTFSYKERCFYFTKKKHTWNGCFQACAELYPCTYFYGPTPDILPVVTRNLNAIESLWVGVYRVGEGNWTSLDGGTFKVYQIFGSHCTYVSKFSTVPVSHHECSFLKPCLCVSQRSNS
MEX-5 binding = C. elegans MEX-5 TCR-2 RNA binding activity. Q9XUB2. MEX-5/FITC-TCR2 RNA binding, fluorescence polarization; active compounds read low. activity score (negative = inhibition of binding), % at 10 µM. 300,000 tested, 0.38% active;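 active = inhibition past about -25% in most replicates, and total fluorescence under double the plate's negative control median, limit read from the data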;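 also: 0% = DMSO and -100% = 5 µM competing unlabeled TCR2 RNA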
core dimer inh = blocks dimerization of HCV core protein | inhibition, % at 5 µM | TR-FRET GST/Flag-core106 dimerization, 1536-well | 300,000 tested, 0.33% active | AID 1899;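 active = inhibition above the mean of all tested compounds plus 3 SD, set per screening campaign, cut at about 45% in these data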
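System: GST-tagged and Flag-tagged HCV core protein residues 1-106 / Input: core106 proteins, GST 13.5 nM and Flag 17 nM / Buffer or medium: KF-containing HEPES buffer, pH 7.45, DTT, CHAPS, BSA / Probe or stimulus: Eu-anti-GST and XL665-anti-Flag labelled anti-tag antibodies / Schedule: 4 h, 22.5 °C incubation / Technique: TR-FRET 671 and 617 nm emission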
NS3 helicase inh = HCV NS3 helicase inhibition | 290,000 tested, 0.56% active | NS3 helicase DNA unwinding, Cy5 molecular beacon fluorescence | inhibition, % at 10.9 µM;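 active = inhibition above the mean of all tested compounds plus 3 SD, set per campaign, cut at about 35% in these data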;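 also: 0% = DMSO wells and 100% = thioflavine S control wells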
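System: Hepatitis C virus NS3 helicase domain fragment enzyme | Reagent: Annealed dual-labelled DNA beacon duplex, ATP-started | Compound dosing: 10.9 µM single point, 0.8% DMSO | Incubation: 1 h reaction at 25 °C, ATP-initiated | Technique: Cy5 fluorescence | Evaluation: Percent inhibition from t60/t0 fluorescence ratio | Benchmarks: Low DMSO, high thioflavine S at 110 µM | Replication: Singlicate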
EBNA-1 inh = blocks EBNA-1 binding to DNA | AID 1950 | inhibition, % at 14.8 µM | 300,000 tested, 0.34% active | EBNA-1 DNA binding, fluorescence polarization; in the data active = inhibition above about 28%
ZTA DNA inh = counter-screen for EBNA-1 inhibitors: inhibitors of Epstein-Barr virus ZTA; ZTA-DNA binding, fluorescence polarization; inhibition, % at 11 µM; P03206; 320,000 tested, 0.15% active; in the data active = inhibition above about 33%
Target sequence (P03206 whole entry, looked up): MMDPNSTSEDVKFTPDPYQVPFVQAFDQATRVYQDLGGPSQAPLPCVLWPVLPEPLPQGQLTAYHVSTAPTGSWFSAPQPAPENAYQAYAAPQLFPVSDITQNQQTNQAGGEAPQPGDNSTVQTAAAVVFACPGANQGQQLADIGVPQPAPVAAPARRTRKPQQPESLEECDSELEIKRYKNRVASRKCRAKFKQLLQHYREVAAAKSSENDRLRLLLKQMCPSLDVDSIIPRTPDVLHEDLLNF
The depositor's hits bear a star; x = not tested or not shown. In the library only some 1.7% were active in any assay of this set; here they are far more common.

SMILES	EBV gp42 inh	MEX-5 binding	core dimer inh	NS3 helicase inh	EBNA-1 inh	ZTA DNA inh
CN(C)c1ccc(N=Cc2nc(-c3ccccc3)oc2O)cc1	166*	-64*	-52	2	3	4
NS(=O)(=O)c1ccc(-c2ccc(C=O)o2)cc1	-18	-4	-1	-3	-7	-6
COCCn1c(=N)c(S(=O)(=O)c2ccc(Br)cc2)cc2c(=O)n3ccccc3nc21	x	-45*	2	7	4	7
COc1ccc(/C=N/NC(=O)CCN2CCN(c3ccccc3)CC2)c(OC)c1OC	4	3	-5	-4	-17	-3
Cc1cc(-c2ccccc2)c(C#N)c(=S)[nH]1	83*	0	1	3	0	6
Cc1cc(S(=O)(=O)N2CCOCC2)ccc1OCC(=O)N1CCCC1	x	0	3	-5	-14	-6
COC(=O)Cc1ccc(NC(=O)c2ccc3c(c2)C(=O)N(Cc2ccco2)C3=O)cc1	x	2	12	18	2	-3
O=C(C1CCCN(Cc2cccc(Cl)c2)C1)N1CCCCC1 (stereo unspecified)	x	-3	x	-12	x	x
O=C(OCc1ccccc1F)c1cnc(Cl)c(Cl)c1	x	0	11	-7	7	8
COc1nc(NCCC2=CCCCC2)nc(OC)n1	138*	0	4	-4	1	13
CCOC(=O)c1ccc(NC(=O)Nc2ccc(S(N)(=O)=O)cc2)cc1	0	0	2	0	-6	4
Oc1[nH]c2ccccc2c1N=Nc1ccccc1	101*	-42*	-13	-17	-2	0
Cc1ccc2c(c1)C1C=CCC1C(C(=O)O)N2 (stereo unspecified)	79*	-1	94*	37*	45*	28
CC(=O)N/N=C/c1cc(C(C)C)cc(/C=N/NC(C)=O)c1O	71*	-3	-3	-10	9	8
CCCn1c(O)c(CN2CCCCC2)c(C)c(C#N)c1=O	-4	-51*	-4	16	-1	2
Cc1ccc([N+](=O)[O-])cc1S(=O)(=O)Nc1ccc(O)c(Sc2ncn[nH]2)c1	x	-40*	-6	2	7	3
COc1cc(C=C2C(=O)c3ccccc3C2=O)cc(OC)c1OC	95*	-54*	0	17	7	21
Cc1nnc(N2C(=O)C(O)=C(C(=O)c3ccco3)C2c2ccc(F)cc2)s1 (stereo unspecified)	76*	-27*	0	17	1	-13
CCC(=O)Nc1nc2n(n1)C(c1ccc(OC)cc1)C=C(c1ccccc1)N2 (stereo unspecified)	60*	-2	5	-14	10	-3
Cc1ccc(NC(=O)CN2C(=O)/C(=C3\SC(=S)N(C4CCS(=O)(=O)C4)C3=O)c3ccccc32)cc1 (stereo unspecified)	105*	x	x	13	x	x
CN1C(=O)c2c(sc3c2CCCC3)NC1c1ccccc1O (stereo unspecified)	-9	0	55*	20	4	4
Oc1[nH]c2ccccc2c1N=Nc1ccc(F)cc1	-122	-62*	-11	-6	8	9
NC(=O)C[n+]1cccc2ccccc21	46	-36*	-1	-12	0	2
Cc1ccc(C(O)Cn2cc([N+](=O)[O-])nc2C)cc1 (stereo unspecified)	-5	2	5	4	-5	1
CC(C)NC(=O)C(=O)NCCCN1CCOCC1	-16	2	-7	5	-2	-24
SMILES	EBV gp42 inh	MEX-5 binding	core dimer inh	NS3 helicase inh	EBNA-1 inh	ZTA DNA inh
COC1(OC)N=C(N)C2(C#N)C(c3ccccc3)NC(C)=CC12C#N (stereo unspecified)	-7	-6	-8	3	-4	12
O=c1oc2cc(O)c(Cl)cc2c2ccccc12	-2	-1	16	-2	5	11
Oc1ccc(-c2nc(-c3ccc(O)c(O)c3)cs2)cc1	0	-68*	-1	14	5	11
COc1ccc(N2C(=O)[C@@H]3[C@H](C2=O)[C@H]2c4ccccc4C=CN2[C@@H]3C(C)=O)cc1	54*	x	-5	8	-6	2
Cc1ccc2c3c(cccc13)-c1ccccc1C2=O	62*	-10	-8	1	-10	13
O=C(c1ccc(O)cc1)c1ccc(O)cc1O	13	-7	0	0	-7	-5
CSc1nc(N)n2nc(-c3ccccc3)cc2n1	0	0	-1	-8	-5	-13
CCC(C)Nc1nc(-c2c[nH]c3ccccc23)cs1 (stereo unspecified)	x	-1	-4	-48	19	55*
Cc1cc(OC(=O)c2cc(C(F)(F)F)cc(C(F)(F)F)c2)c([N+](=O)[O-])c(=O)[nH]1	x	1	-7	2	-2	-8
COc1ccc(N(C(=O)CCl)C(C)(C(=O)Nc2c(C)cccc2C)c2ccccn2)cc1 (stereo unspecified)	-17	-30*	4	-55	-3	18
COc1cc(NC(=O)c2ccc(OC)c([N+](=O)[O-])c2)ccc1NC(=O)c1ccco1	6	1	2	-9	5	-10
O=C(C1=NN(c2ccccc2)C2C(=O)N(c3ccccc3)C(=O)C12)c1ccccc1 (stereo unspecified)	59*	-37*	6	3	4	-1
COc1ccc(OC)c(C2CC(=O)N3CN(c4ccccc4)CSC3=C2C#N)c1 (stereo unspecified)	-11	6	25	18	6	-12
CCN(CC)c1ccc2cc(S(=O)(=O)c3ccc(Cl)cc3)c(=O)oc2c1	159*	-6	19	-2	4	-19
O=C(Nc1ccnn1C1CCN(CC2CC=CCC2)CC1)c1ccccc1 (stereo unspecified)	x	-27*	x	-1	x	x
Cc1ccc(CN2CC(C(=O)N3CCN(c4ccccc4Cl)CC3)CC2=O)cc1 (stereo unspecified)	x	x	x	x	x	9
Cc1ccc(C2CC(c3cccs3)=NN2C(=O)CSc2nc(=O)n3ccc(C)cc3n2)cc1 (stereo unspecified)	x	4	61*	x	6	-22
O=C(N/N=C\c1cn(-c2ccccc2)nc1-c1ccccc1)c1ccc(Br)o1	-14	-1	25	-5	0	6
CCCCC(CCC(=O)O)(C(=O)OCC)c1csc(Nc2ccccc2)n1 (stereo unspecified)	5	-1	1	31	-3	10
COc1ccc(/C(C)=N/NC(=O)CNC(=O)c2ccco2)c(OC)c1	x	3	5	1	8	10
Cc1cc(C)c[n+](-c2nc3ccccc3nc2[N-]S(=O)(=O)c2ccc(Br)s2)c1	66*	-10	-9	-7	-3	14
